ChEMBL document CHEMBL1157268, “ent-Labdane diterpenoids from Andrographis paniculata” (2006)
Calls of active or inactive are those of the source. The rule behind the calls is not given here.

What was measured:
Candida albicans = assay: Antimicrobial activity against Candida albicans at 10 ug/ml by disk diffusion assay; format: functional, organism-based
In short: (§1)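 Qualitative screen on agar plates: each diterpenoid applied to disks at 10 µg/mL and tested in parallel against eight strains (B. subtilis, S. aureus, E. coli, M. luteus, S. lutea, C. albicans, C. sake, A. niger). Growth inhibition was scored as a clear inhibition zone around the disk, with zone diameter in mm as the read-out.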

[Candida] sake = Antimicrobial activity against Candida sake at 10 ug/ml by disk diffusion assay; format: functional, organism-based; in short: as §1
Aspergillus niger = assay: Antimicrobial activity against Aspergillus niger at 10 ug/ml by disk diffusion assay; format: functional, organism-based; in short: as §1
Micrococcus luteus = assay: Antimicrobial activity against Micrococcus luteus at 10 ug/ml by disk diffusion assay; format: functional, organism-based; in short: as §1
Escherichia coli = assay: Antimicrobial activity against Escherichia coli at 10 ug/ml by disk diffusion assay; format: functional, organism-based; in short: as §1
Staphylococcus aureus = assay: Antimicrobial activity against Staphylococcus aureus at 10 ug/ml by disk diffusion assay; format: functional, organism-based; in short: as §1
Bacillus subtilis = assay: Antimicrobial activity against Bacillus subtilis at 10 ug/ml by disk diffusion assay; format: functional; conditions: for zone of inhibition at 10 µg/mL: read-out: IZ; in short: as §1

| Structure (SMILES) | Activity (Candida albicans) | Activity ([Candida] sake) | Activity (Aspergillus niger) | Activity (Micrococcus luteus) | Activity (Escherichia coli) | Activity (Staphylococcus aureus) | Activity (Bacillus subtilis) | zone of inhibition at 10 µg/mL (Bacillus subtilis) [mm] |
| --- | --- | --- | --- | --- | --- | --- | --- | --- |
| C=C1CC[C@@H]2[C@](C)(CO[C@@H]3O[C@H](CO)[C@@H](O)[C@H](O)[C@H]3O)CCC[C@@]2(C)[C@@H]1CCC1=CCOC1=O | inactive | inactive | inactive | inactive | inactive | inactive | inactive |  |
| C=C1CC[C@@H]2[C@](C)(CO[C@@H]3O[C@H](CO)[C@@H](O)[C@H](O)[C@H]3O)[C@H](O)CC[C@@]2(C)[C@@H]1CCC1=CCOC1=O | inactive | inactive | inactive | inactive | inactive | inactive | inactive |  |
| C[C@]1(CO)[C@H]2CC[C@]3(CO3)[C@@H](CCC3=CCOC3=O)[C@]2(C)CC[C@H]1O | inactive | inactive | inactive | inactive | inactive | inactive | inactive |  |
| C=C1CC[C@H]2[C@@](C)(CCC[C@@]2(C)C(=O)O[C@@H]2O[C@H](CO)[C@@H](O)[C@H](O)[C@H]2O)[C@@H]1CC/C(=C/CO)CO | inactive | inactive | inactive | inactive | inactive | inactive | inactive |  |
| C=C1CC[C@@H]2[C@](C)(CO[C@@H]3O[C@H](CO)[C@@H](O)[C@H](O)[C@H]3O)[C@H](O)CC[C@@]2(C)[C@@H]1C/C=C1/C(=O)OC[C@H]1O | inactive | inactive | inactive | inactive | inactive | inactive | inactive |  |
| C=C1CC[C@H]2[C@@](C)(CC[C@@H](O)[C@@]2(C)CO)[C@@H]1C(=O)/C=C1\CCOC1=O | inactive | inactive | inactive | inactive | inactive | inactive | inactive |  |
| C=C1CC[C@@H]2[C@](C)(CO)[C@H](O)CC[C@@]2(C)[C@@H]1C[C@@H](O)C1=CCOC1=O | inactive | inactive | inactive | inactive | inactive | inactive |  | 7 |
| C=C1CC[C@@H]2C(C)(C)[C@H](O[C@@H]3O[C@H](CO)[C@@H](O)[C@H](O)[C@H]3O)CC[C@@]2(C)[C@@H]1CCC1=CCOC1=O | inactive | inactive | inactive | inactive | inactive | inactive | inactive |  |
| C=C1CC[C@@H]2[C@](C)(CO)CCC[C@@]2(C)[C@@H]1CCC1=CCOC1=O [ANDROGRAPANIN] | inactive | inactive | inactive | inactive | inactive | inactive |  | 7 |
| C=C1CC[C@@H]2[C@](C)(CO)[C@H](O)CC[C@@]2(C)[C@@H]1C/C=C1/C(=O)OC[C@H]1O | inactive | inactive | inactive | inactive | inactive | inactive | inactive |  |
| C=C1CC[C@@H]2[C@](C)(CO)[C@H](O)CC[C@@]2(C)[C@@H]1/C=C/C1=CCOC1=O | inactive | inactive | inactive | inactive | inactive | inactive |  | 7 |
| C=C1CC[C@@H]2[C@](C)(CO[C@@H]3O[C@H](CO)[C@@H](O)[C@H](O)[C@H]3O)[C@H](O)CC[C@@]2(C)[C@@H]1/C=C/C1=CCOC1=O | inactive | inactive | inactive | inactive | inactive | inactive | inactive |  |
| C=C1CC[C@@H]2[C@](C)(CO)[C@H](O)CC[C@@]2(C)[C@@H]1CCC1=CCOC1=O | inactive | inactive | inactive | inactive | inactive | inactive | inactive |  |
| C=C1CC[C@@H]2[C@](C)(CO)[C@H](O)CC[C@@]2(C)[C@@H]1C/C=C1\C(=O)OCC1O (stereo not given in full) [ISOANDROGRAPHOLIDE] | inactive | inactive | inactive | inactive | inactive | inactive |  | 7 |
| C=C1CC[C@@H]2[C@](C)(CO[C@@H]3O[C@H](CO)[C@@H](O)[C@H](O)[C@H]3O[C@@H]3OC[C@](O)(CO)[C@H]3O)CCC[C@@]2(C)[C@@H]1CCC1=CCOC1=O | inactive | inactive | inactive | inactive | inactive | inactive | inactive |  |
| C[C@]1(CO)[C@H]2CC[C@H](CO)[C@@H](CCC3=CCOC3=O)[C@]2(C)CC[C@H]1O | inactive | inactive | inactive | inactive | inactive | inactive | inactive |  |
| C=C1CCC2C(C)(CO)C(O)CCC2(C)C1/C=C/C1=CC(C2(CCC3=CCOC3=O)C(=C)CCC3C(C)(CO)C(O)CCC32C)OC1=O (stereo not given) | inactive | inactive | inactive | inactive | inactive | inactive | inactive |  |
| C=C1CC[C@@H]2[C@](C)(CO)[C@H](O)CC[C@@]2(C)[C@@H]1C(O)/C=C1\CCOC1=O (stereo not given in full) | inactive | inactive | inactive | inactive | inactive | inactive | inactive |  |
| C=C1CC[C@@H]2[C@](C)(CO)[C@H](O[C@@H]3O[C@H](CO)[C@@H](O)[C@H](O)[C@H]3O)CC[C@@]2(C)[C@@H]1C/C=C1/C(=O)OC[C@H]1O | inactive | inactive | inactive | inactive | inactive | inactive | inactive |  |
| C=C1CC[C@@H]2[C@](C)(CO)[C@H](O)CC[C@@]2(C)[C@@H]1C[C@@H](O)C1C(=O)OC[C@H]1O (stereo not given in full) | inactive | inactive | inactive | inactive | inactive | inactive | inactive |  |
